# Results reported in ChEMBL document CHEMBL1154612, “Discovery and validation of a series of aryl sulfonamides as selective inhibitors of tissue-nonspecific alkaline phosphatase (TNAP)” (J Med Chem, 2009).
# Assays:
# [1] = biological target: T1, Alkaline phosphatase, tissue-nonspecific isozyme (Homo sapiens, UniProt P05186); assay: Inhibition of TNAP transfected in african green monkey COS1 cells by luminescent assay
# T1 sequence (P05186 whole entry): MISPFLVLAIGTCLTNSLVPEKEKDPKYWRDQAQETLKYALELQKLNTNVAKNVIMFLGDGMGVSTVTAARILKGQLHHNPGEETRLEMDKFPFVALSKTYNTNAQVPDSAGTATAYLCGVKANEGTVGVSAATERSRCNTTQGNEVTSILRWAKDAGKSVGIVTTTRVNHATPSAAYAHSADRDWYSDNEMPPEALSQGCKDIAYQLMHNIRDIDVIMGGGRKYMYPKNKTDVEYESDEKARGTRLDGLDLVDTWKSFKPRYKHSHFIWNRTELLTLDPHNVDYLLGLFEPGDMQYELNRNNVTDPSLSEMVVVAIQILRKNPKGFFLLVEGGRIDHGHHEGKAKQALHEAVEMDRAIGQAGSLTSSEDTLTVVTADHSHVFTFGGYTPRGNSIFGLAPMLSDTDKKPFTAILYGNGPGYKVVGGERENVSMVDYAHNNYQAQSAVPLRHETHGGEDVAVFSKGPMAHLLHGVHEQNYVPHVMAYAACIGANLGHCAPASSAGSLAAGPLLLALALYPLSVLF
# [2] = Metabolic stability in rat plasma after 30 mins; assay type: ADME, cell-free; conditions: read-out: Stability
# Procedure, shortened: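 Compounds incubated in fresh rat plasma at 37 °C for 30 min. Reported as percent remaining.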
# [3] = Permeability by PAMPA assay; assay type: ADME
# [4] = Solubility at pH 7.4 by direct UV method; assay type: physicochemical; conditions: buffer
# Procedure, shortened: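 Direct UV kinetic solubility in aqueous buffer at pH 7.4, in duplicate. Samples held at room temperature for at least 18 h, then filtered to remove precipitate. UV absorbance (250-498 nm) compared with spectra of precipitation-free reference solutions.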
# [5] = Metabolic stability in rat liver microsomes after 30 mins; assay type: ADME, Microsome; conditions: read-out: Stability
# Procedure, shortened: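 Compounds incubated in triplicate with pooled rat liver microsomes plus NADPH at 37 °C for 30 min. Reported as percent remaining.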
# [6] = biological target: T2, Ectonucleotide pyrophosphatase/phosphodiesterase family member 1 (Homo sapiens) (UniProt P22413); assay: Inhibition of NPP1; conditions: concentration not given here
# T2 sequence (whole entry): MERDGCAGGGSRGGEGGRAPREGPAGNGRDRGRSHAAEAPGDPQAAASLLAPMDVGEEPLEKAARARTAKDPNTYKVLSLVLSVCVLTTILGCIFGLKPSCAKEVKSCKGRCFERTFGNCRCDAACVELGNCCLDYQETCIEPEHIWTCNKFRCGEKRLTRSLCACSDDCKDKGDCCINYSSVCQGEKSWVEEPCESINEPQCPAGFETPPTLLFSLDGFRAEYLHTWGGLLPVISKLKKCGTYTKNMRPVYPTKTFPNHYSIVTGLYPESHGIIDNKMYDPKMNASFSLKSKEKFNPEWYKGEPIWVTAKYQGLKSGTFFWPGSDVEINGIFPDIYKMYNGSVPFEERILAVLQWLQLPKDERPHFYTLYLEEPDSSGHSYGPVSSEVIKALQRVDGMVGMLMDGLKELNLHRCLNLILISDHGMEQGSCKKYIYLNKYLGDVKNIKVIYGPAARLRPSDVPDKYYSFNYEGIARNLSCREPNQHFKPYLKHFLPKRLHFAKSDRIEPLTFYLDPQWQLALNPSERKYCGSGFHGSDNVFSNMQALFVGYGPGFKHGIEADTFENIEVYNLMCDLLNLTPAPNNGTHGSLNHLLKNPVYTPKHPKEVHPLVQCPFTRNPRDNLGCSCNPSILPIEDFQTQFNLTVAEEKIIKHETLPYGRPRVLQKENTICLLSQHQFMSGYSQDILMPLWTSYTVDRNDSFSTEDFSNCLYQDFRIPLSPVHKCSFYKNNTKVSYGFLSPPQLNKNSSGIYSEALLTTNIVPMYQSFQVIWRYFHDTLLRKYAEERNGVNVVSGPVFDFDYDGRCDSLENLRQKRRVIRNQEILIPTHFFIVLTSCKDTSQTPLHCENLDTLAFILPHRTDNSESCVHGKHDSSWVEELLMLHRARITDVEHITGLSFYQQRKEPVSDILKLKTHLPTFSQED
# Procedure, shortened: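 NPP1 activity with 5 mM pNP-TMP in 50 mM Tris pH 7.4 or 100 mM Tris pH 8.9 with 2 mM MgCl2 at 37 °C. Reaction started with enzyme and stopped with 1 M NaOH at set times. p-Nitrophenolate read at 410 nm, in triplicate, with no-enzyme controls. Inhibitor tested at 10 μM final.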
# [7] = biological target: Intestinal-type alkaline phosphatase (Homo sapiens, UniProt P09923); assay: Inhibition of IAP by luminescent assay
# [8] = biological target: T3, Phosphoethanolamine/phosphocholine phosphatase (Homo sapiens) (UniProt Q8TCT1); assay: Inhibition of PHOSPHO1 assessed as inorganic phosphate release; conditions: concentration not given here
# T3 sequence (whole entry): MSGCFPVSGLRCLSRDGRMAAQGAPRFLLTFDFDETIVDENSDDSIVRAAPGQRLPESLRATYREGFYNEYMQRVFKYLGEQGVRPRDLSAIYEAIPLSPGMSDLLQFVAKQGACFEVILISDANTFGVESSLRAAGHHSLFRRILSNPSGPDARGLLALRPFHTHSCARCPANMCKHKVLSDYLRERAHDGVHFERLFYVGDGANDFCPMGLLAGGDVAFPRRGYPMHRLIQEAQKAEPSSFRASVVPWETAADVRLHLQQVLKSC
# [9] = Cmax in rat at 4.13 mg/kg, sc; assay type: ADME, organism-based; set-up: dose 4.13 mg/kg, route subcutaneous; conditions: in vivo
# Procedure, shortened: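 Rats dosed subcutaneously with 400 microliters of a […] solution (4.13 mg/kg) in 50% DMSO in normal saline. Blood drawn and frozen immediately, plasma kept at -20 °C. Compound quantified by LC-MS/MS (electrospray, C18 reverse-phase, water-acetonitrile gradient) against a 7-point calibration curve built from peak areas of serial dilutions.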
# Sequence of Intestinal-type alkaline phosphatase (P09923 whole entry): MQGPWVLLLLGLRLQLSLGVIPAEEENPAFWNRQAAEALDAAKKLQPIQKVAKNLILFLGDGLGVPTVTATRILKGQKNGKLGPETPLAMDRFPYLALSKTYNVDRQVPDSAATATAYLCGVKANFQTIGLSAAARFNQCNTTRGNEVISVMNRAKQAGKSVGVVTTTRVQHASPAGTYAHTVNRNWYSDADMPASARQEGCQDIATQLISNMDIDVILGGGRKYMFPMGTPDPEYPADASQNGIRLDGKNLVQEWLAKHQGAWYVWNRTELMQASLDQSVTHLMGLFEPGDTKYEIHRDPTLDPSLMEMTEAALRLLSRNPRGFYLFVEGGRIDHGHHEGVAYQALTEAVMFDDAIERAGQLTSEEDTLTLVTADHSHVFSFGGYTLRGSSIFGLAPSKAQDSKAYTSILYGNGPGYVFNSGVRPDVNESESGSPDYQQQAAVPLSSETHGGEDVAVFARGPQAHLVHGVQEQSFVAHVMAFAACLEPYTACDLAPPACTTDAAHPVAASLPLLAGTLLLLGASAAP
smiles,measurement,setting,value
COc1cc(C)c(Cl)cc1S(=O)(=O)Nc1cccnc1,IC50,[1],510 nM
COc1ccc(C)cc1S(=O)(=O)Nc1cnc2ccccc2c1,remaining at 0.5 h,[2],91%
same,IC50,[1],650 nM
same,permeability,[3],7%
same,solubility kinetic,[4],71.6 µg/mL
same,remaining at 0.5 h,[5],48%
COc1cc(C)c(C)cc1S(=O)(=O)Nc1cccnc1,IC50,[1],1680 nM
COc1ccc(C)cc1S(=O)(=O)Nc1cccnc1,remaining at 0.5 h,[2],98%
same,IC50,[1],1850 nM
same,permeability,[3],83%
same,solubility kinetic,[4],28.5 µg/mL
same,remaining at 0.5 h,[5],39%
COc1ccc(OC)c(S(=O)(=O)Nc2ccc3ncccc3c2)c1,IC50,[1],> 10000 nM
COc1cc([N+](=O)[O-])ccc1S(=O)(=O)Nc1cnc2ccccc2c1,remaining at 0.5 h,[2],96%
same,IC50,[1],740 nM
same,permeability,[3],11%
same,solubility kinetic,[4],178 µg/mL
same,remaining at 0.5 h,[5],56%
COc1cc(S(=O)(=O)Nc2cccnc2)c(OC)cc1Cl,IC50,[1],1130 nM
COc1cc(S(=O)(=O)Nc2cccnc2)c(OC)cc1Br,IC50,[1],1550 nM
COc1ccc(OC)c(CNc2cnc3ccccc3c2)c1,IC50,[1],> 10000 nM
COc1ccc(OC)c(S(=O)(=O)Nc2cccnc2)c1,IC50,[1],1060 nM
CCOc1cc(C)c(Cl)cc1S(=O)(=O)Nc1cccnc1,IC50,[1],690 nM
COc1ccc(F)cc1S(=O)(=O)Nc1cccnc1,IC50,[1],1290 nM
COc1ccc(OC)c(NS(=O)(=O)c2cnc3ccccc3c2)c1,IC50,[1],> 10000 nM
COc1ccc(OC)c(S(=O)(=O)Nc2ccc3ccccc3c2)c1,IC50,[1],> 10000 nM
CCOc1ccc(C)cc1S(=O)(=O)Nc1cccnc1,IC50,[1],1130 nM
COc1cccc(S(=O)(=O)Nc2cnc3ccccc3c2)c1,IC50,[1],> 10000 nM
CCOc1ccc(Cl)cc1S(=O)(=O)Nc1cccnc1,IC50,[1],540 nM
COc1ccc(Br)cc1S(=O)(=O)Nc1cnc2ccccc2c1,remaining at 0.5 h,[2],66%
same,permeability,[3],54%
same,solubility kinetic,[4],37.9 µg/mL
same,remaining at 0.5 h,[5],49%
COc1cc([N+](=O)[O-])ccc1S(=O)(=O)Nc1cccnc1,remaining at 0.5 h,[2],99%
same,IC50,[1],3160 nM
same,permeability,[3],51%
same,solubility kinetic,[4],1.1 µg/mL
same,remaining at 0.5 h,[5],68%
COc1ccc(OC)c(S(=O)(=O)Nc2cnc3ccccc3c2)c1,inhibition,[6],< 9.5%
same,remaining at 0.5 h,[2],97%
same,permeability,[3],58%
same,solubility kinetic,[4],138 µg/mL
same,IC50,[7],> 100000 nM
same,inhibition,[8],< 7.4%
same,remaining at 0.5 h,[5],78%
same,Cmax,[9],1500 ng/mL
COc1cc(S(=O)(=O)Nc2cccnc2)c(OC)cc1C,IC50,[1],1490 nM
